Tests used:
[1] = species: Rattus norvegicus; assay: Concentration required to cause 50% inhibition of spontaneous activity in rat portal vein; type: functional; settings: for IC50: Rattus norvegicus
[2] = species: Rattus norvegicus; assay: Concentration required to cause 15% increase in [86Rb+] efflux from rat portal vein.; type: functional
In short: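 Rat portal vein, opened lengthwise, tension 500 mg, equilibrated 30 min in HEPES-buffered PSS (95% O2/5% CO2, 32 °C, pH 7.4), then loaded 80 min with 86RbCl (5 µCi/mL). Perfusate collected every 2 min; rate constant k from released vs. remaining tissue activity. Drug effect = peak k during application vs. basal k (6–10 min prior), as Δk %; n = 4–6.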

[3] = Ionisation constant (pKa1) due to protonation of the pyridyl ring; type: physicochemical; settings: read-out: pKa1
[4] = Ionisation constant (pKa2) due to […]; type: physicochemical; settings: read-out: pKa2
[5] = Ionisation constant (pKa2)

IC50 [1] [nM] | Log IC50 [1] | pKa [3] | pKa [4] | pKa2 [5] | Compound | pEC15 [2]
1580 | – | – | – | – | COc1cncc(N/C(=C/[N+](=O)[O-])N[C@H](C)C(C)(C)C)c1 | 4
– | -5.2 | – | – | – | CC(/N=C(/NC#N)Nc1cccnc1)C(C)(C)C (single isomer, unassigned) | –
31.6 | – | 2.28 | 9.03 | – | CC(N/C(=C\[N+](=O)[O-])Nc1cccnc1)C(C)(C)C (centres undefined) | 5.5
3160 | – | 5.46 | > 14 | – | CC(C)(C)CNC(=O)Nc1ccncc1.Cl | 3.3
– | – | 2.7 | 12 | – | CC(/N=C(/NC#N)Nc1cccnc1)C(C)(C)C (centres undefined) | 6.3
10000 | – | – | – | – | CC(C)(C)CN/C(=C\[N+](=O)[O-])Nc1ccncc1 | <3.5
12.6 | – | – | – | – | CC(C)(C)/N=C(/NC#N)Nc1cccnc1 | 6.1
– | -6 | – | – | – | C[C@@H](N/C(=C\[N+](=O)[O-])Nc1cccnc1)C(C)(C)C | 3.8
3160 | – | – | – | – | O=[N+]([O-])/C=C(/Nc1cccnc1)NC1CCCCC1 | 3.5
316 | – | 4.89 | 13 | – | C[C@H](/N=C(/S)Nc1ccncc1)C(C)(C)C.Cl | 4
33.9 | – | – | – | – | C[C@@H](N/C(=N/c1ccncc1)NC#N)C(C)(C)C | 5.9
3160 | – | 2.03 | 8.1 | – | CC(C)(C)C1CN=C(Nc2cccnc2)N1 (centres undefined) | –
3160 | – | – | – | – | CC(C)(C)C(CO)/N=C(/S)Nc1cccnc1 (centres undefined) | <3.5
– | – | – | – | – | C[C@@H](/N=C(/S)Nc1ccncc1)C(C)(C)C.Cl | 4
2 | – | 2.61 | 12.2 | – | CCC(C)(C)/N=C(\NC#N)Nc1cccnc1 | 7.4
– | -8 | – | – | – | CC(N/C(=C\[N+](=O)[O-])Nc1cccnc1)C(C)(C)C (single isomer, unassigned) | 5.8
20000 | – | 3.89 | – | – | CC(C)(C)C1CSC(Nc2cccnc2)=N1 (centres undefined) | –
776 | – | – | – | – | C[C@H](N/C(=N/c1ccncc1)NC#N)C(C)(C)C | 4.4

IC50 [1] [nM] | Log IC50 [1] | pKa [3] | pKa [4] | pKa2 [5] | Compound | pEC15 [2]
– | -7 | – | – | – | C[C@@H](/N=C(/NC#N)Nc1cccnc1)C(C)(C)C | –
316 | – | – | 8.88 | – | CC(N/C(=C\[N+](=O)[O-])Nc1cccc(C#N)c1)C(C)(C)C (centres undefined) | 4
100 | – | 2.83 | 11.8 | – | CC(C)(C)C/N=C(/NC#N)Nc1cccnc1 | 5.5
20000 | – | – | – | – | CC(C)(C)CN/C(=C\[N+](=O)[O-])NCc1cccnc1 | <3.5
15.8 | – | 1.86 | 6.5 | – | COc1cncc(N/C(=C/[N+](=O)[O-])N[C@@H](C)C(C)(C)C)c1 | 6.5
31600 | – | – | – | – | CC(C)N/C(=C\[N+](=O)[O-])Nc1cccnc1 | <3.5
200 | – | – | – | – | CCC(C)(C)/N=C(/S)Nc1cccnc1 | 5.2
1000 | – | – | – | – | CC(N/C(=C\[N+](=O)[O-])Nc1ccncc1)C(C)(C)C (centres undefined) | 3.3
1000 | – | – | – | 8.86 | CC(C)(C)CN/C(=C\[N+](=O)[O-])Nc1cccnc1 | 4
1000 | – | 3.57 | – | – | CC(C)(C)c1csc(Nc2cccnc2)n1 | –
50.1 | – | 2.97 | 13.2 | – | CC(/N=C(/S)Nc1cccnc1)C(C)(C)C (centres undefined) | 5.7
100000 | – | – | – | – | CCC(C)N1CCN=C1Nc1cccnc1 (centres undefined) | <3
– | – | 2.23 | 11.3 | – | CC(C)(C)C/C(=N/c1cccnc1)NC#N | 4.3
2000 | – | 3.74 | > 14 | – | CC(C)(C)CNC(=O)Nc1cccnc1 | 4
63.1 | – | 4.81 | 11.3 | – | CC(N/C(=N\C#N)Nc1ccncc1)C(C)(C)C (centres undefined) [PINACIDIL ANHYDROUS] | 5.7
200 | – | 3.08 | 13.1 | – | CC(C)(C)C/N=C(/S)Nc1cccnc1 | 5
2000 | – | – | – | – | CC(C)(C)CCN/C(=C\[N+](=O)[O-])Nc1cccnc1 | 3.5

Compound | IC50 [1] [nM] | Log IC50 [1] | pKa [3] | pKa [4] | pKa2 [5] | pEC15 [2]
CC1(C)CSC(Nc2cccnc2)=N1 | 31600 | – | – | – | – | –
CC1(C)CN=C(Nc2cccnc2)N1 | > 10000 | – | – | 8.2 | – | –
CC(C)(C)/N=C(\Cc1cccnc1)NC#N | 5010 | – | 2.71 | > 14 | – | 3.5

Source: ChEMBL document CHEMBL1126086, “Structure-activity studies of potassium channel opening in pinacidil-type cyanoguanidines, nitroethenediamines, thioureas, and ureas” (J Med Chem, 1992)
